Measurements published in paper PMC9382716 (Biochemistry, 2021).
Read-outs that look alike come from different tables or passages of the source.

Assays:
[1] = target: T1, Drosophila melanogaster HhC (Drosophila melanogaster, UniProt Q02936); assay: Cholesterolysis kinetics; assay type: biochemical; settings: C−H−Y
T1 sequence (Q02936 258-471 limits assumed): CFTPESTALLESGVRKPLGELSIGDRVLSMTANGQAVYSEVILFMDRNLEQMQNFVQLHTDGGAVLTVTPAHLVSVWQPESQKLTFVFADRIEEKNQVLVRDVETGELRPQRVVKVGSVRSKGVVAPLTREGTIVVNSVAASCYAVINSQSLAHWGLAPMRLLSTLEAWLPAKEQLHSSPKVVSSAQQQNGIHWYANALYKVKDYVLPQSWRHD

HhC [2] = target: T2, HhC (Drosophila melanogaster, UniProt Q02936); assay type: binding; settings: HhC 5 μM, tSP 10 μM, competitor 200 μM
T2 sequence (Q02936 258-471 limits assumed): T1 sequence (Q02936 258-471 limits assumed)
How it was run: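 HhC at 5 μM with diazirine-bearing sterol probe tSP and 50 μM azide-linked fluorophore. Saturating cholesterol or test compound added as competitor. UV photolysis. Labeling read by SDS-PAGE with fluorescent gel imaging. Coomassie stain for total HhC.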

[3] = target: T1, Drosophila melanogaster HhC; settings: read-out: KM as HhC substrate; cited from earlier work
HhC [4] = target: T2, HhC; assay: MS/MS mapping of tSP binding site on HhC/tSP adduct; settings: product form of HhC, preliminary MS/MS

Structure (SMILES) | kmax as HhC substrate ([1]; no inhibitor) [s⁻¹] | effect on active-site photolabeling of HhC by tSP (HhC [2]) | Km [3] [µM] | difference in kmax/KM compared with cholesterol [1] [fold] | Km ([1]; read-out: KM as HhC substrate, no inhibitor) [µM] | site of probe attachment on HhC (HhC [4])
CC(C)CCC[C@@H](C)[C@H]1CC[C@H]2[C@@H]3CC=C4C[C@@H](O)CC[C@]4(C)[C@H]3CC[C@]12C [cholesterol] | 0.0019 | competitively blocks | 1.5 | – | – | –
C#CCCCCOC(=O)CC[C@@H](C)[C@H]1CCC2C3CC4(N=N4)[C@H]4C[C@@H](O)CC[C@]4(C)C3CC[C@@]21C (stereo partly shown) [tSP] | 0.0042 | – | – | < 2 | 6.8 | EQLHSSPK (HhC residues 174−181)
